Results of several laboratories.
≈ marks a conversion by molar mass, not a printed value.
Organism: Enterococcus faecalis
Effect on: microbial growth

| SMILES | method | strain | notes | MIC |
| --- | --- | --- | --- | --- |
| C=C(NC(=O)C(=C)NC(=O)c1csc(C2=N[C@@H]3c4csc(n4)[C@H]4NC(=O)c5csc(n5)[C@H]([C@](C)(O)[C@@H](C)O)NC(=O)[C@H]5CSC(=N5)/C(=C/C)NC(=O)[C@H]([C@@H](C)O)NC(=O)c5csc(n5)[C@]3(CC2)NC(=O)[C@H](C)NC(=O)C(=C)NC(=O)[C@H](C)NC(=O)[C@H]([C@@H](C)CC)N[C@@H]2C=Cc3c([C@H](C)O)cc(nc3[C@H]2O)C(=O)O[C@@H]4C)n1)C(N)=O | – | – | – | 0.12 µg/mL (≈ 0.0721 µM) |
| CCCCCCCCCCCCCCCC(=O)NS(=O)(=O)OC1CCNCC1 | broth dilution | ATCC33186 | – | 12.5 µg/mL (≈ 29.9 µM) |
| COc1ccc2cc1Oc1cc(ccc1OC)CCC(N[C@@H]1CCCc3ccccc31)CCCC2 (stereo partly shown) | broth dilution | ATCC33186 | – | > 100 µg/mL |
| Cc1cc(Cl)ccc1-c1ccc(/C=C2\SC(=S)N(CC(=O)O)C2=O)o1 | broth dilution | VRE | drug-resistant strain | 1 to 8 µg/mL (≈ 2.54 to 20.3 µM) |
| CCCCCCCCCCCCCCCC(=O)C(F)(F)P(=O)(O)O | – | ATCC33186 | – | 100 µg/mL (≈ 270 µM) |
| CCCCCCCCCCCCCCCC(=O)NS(=O)(=O)Oc1cccc(Cl)c1 | broth dilution | ATCC33186 | – | 1.6 µg/mL (≈ 3.59 µM) |
| CCCCCCCCCCCC(=O)CP(=O)(O)O | – | ATCC33186 | – | 25 µg/mL (≈ 89.8 µM) |
| CN[C@@H]1[C@H](O)[C@H](NC)[C@H]2O[C@@]3(O)C(=O)C[C@@H](C)O[C@H]3O[C@@H]2[C@H]1O | broth dilution | ATCC33186 | – | 50 µg/mL (≈ 150 µM) |
| CCCCCCCCCCCCCCCC(=O)NS(=O)(=O)OC | broth dilution | ATCC33186 | – | 50 µg/mL (≈ 143 µM) |
| CCCCCCCCCCCC(=O)C(F)(F)P(=O)(O)O | – | ATCC33186 | – | 100 µg/mL (≈ 318 µM) |
